# pEC50: −log10 of the molar value.
# Legend:
# [1] = Ratio of C20 obtained in the absence or presence of [C20 (1 mg of yohimbine.) / C20 (control)]; format: functional
# Procedure, shortened: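 Pithed rat arterial pressure assay with tertatolol (100 mg/kg) pretreatment, then yohimbine (1 mg/kg) 10 min later. Cumulative iv agonist doses given at 20 s intervals after a further 10 min, C20 (+20 mmHg dose) obtained. Ratio expressed as C20(yohimbine)/C20(control); 3–6 determinations.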
# Canis familiaris [2] = species: Canis familiaris; test: Effective concentration for the agonist in the isolated blood vessel using in vitro saphenous vein; format: functional; details: Canis lupus familiaris
# Procedure, shortened: (§1)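 Vessel segments from mongrel dogs (15–25 kg) anesthetized with pentobarbital (30 mg/kg iv), mounted for isometric tension in physiological saline. Equilibrated 90 min with bath changes every 30 min, rauwolscine (10^-7 M) present throughout. Primed with KCl (100 mM), then phenylephrine (1 µM). Agonist concentration–response curves run at half-log steps, giving EC50 (µM) and Emax as % of phenylephrine maximum; mean ±SD.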
# Canis familiaris [3] = species: Canis familiaris; test: Effective concentration for the agonist in the isolated blood vessel using in vitro femoral artery; format: functional; details: Canis lupus familiaris; procedure, shortened: as §1
# Canis familiaris [4] = species: Canis familiaris; test: Maximal contractile response obtained with the agonist (expressed as a percentage of the maximal contraction to phenylephrine in the dog saphenous vein); format: functional, Canis lupus familiaris; procedure, shortened: as §1
# Canis familiaris [5] = species: Canis familiaris; test: Maximal contractile response obtained with the agonist (expressed as a percentage of the maximal contraction to phenylephrine in the dog femoral artery); format: functional, Canis lupus familiaris; procedure, shortened: as §1
# [6] = target: T1, Adrenergic receptor alpha-1 (Rattus norvegicus, UniProt P15823+P23944+P43140); test: Displacement of [3H]prazosin from rat cortex Alpha-1 adrenergic receptor
# T1 sequence (P15823 whole entry): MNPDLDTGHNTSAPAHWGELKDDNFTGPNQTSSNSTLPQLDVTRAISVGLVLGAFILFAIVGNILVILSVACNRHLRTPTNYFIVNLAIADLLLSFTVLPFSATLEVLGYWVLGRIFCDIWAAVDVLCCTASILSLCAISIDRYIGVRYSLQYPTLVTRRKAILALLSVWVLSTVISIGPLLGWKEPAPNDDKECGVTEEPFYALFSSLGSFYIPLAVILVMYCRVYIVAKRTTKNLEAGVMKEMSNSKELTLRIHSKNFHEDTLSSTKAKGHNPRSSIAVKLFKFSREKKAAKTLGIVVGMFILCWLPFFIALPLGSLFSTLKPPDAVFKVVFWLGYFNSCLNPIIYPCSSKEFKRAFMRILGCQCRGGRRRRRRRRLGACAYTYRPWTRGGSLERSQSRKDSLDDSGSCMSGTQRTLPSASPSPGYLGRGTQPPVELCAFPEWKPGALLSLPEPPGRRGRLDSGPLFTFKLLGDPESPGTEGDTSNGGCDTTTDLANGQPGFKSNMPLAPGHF
# T1 sequence (P23944 whole entry): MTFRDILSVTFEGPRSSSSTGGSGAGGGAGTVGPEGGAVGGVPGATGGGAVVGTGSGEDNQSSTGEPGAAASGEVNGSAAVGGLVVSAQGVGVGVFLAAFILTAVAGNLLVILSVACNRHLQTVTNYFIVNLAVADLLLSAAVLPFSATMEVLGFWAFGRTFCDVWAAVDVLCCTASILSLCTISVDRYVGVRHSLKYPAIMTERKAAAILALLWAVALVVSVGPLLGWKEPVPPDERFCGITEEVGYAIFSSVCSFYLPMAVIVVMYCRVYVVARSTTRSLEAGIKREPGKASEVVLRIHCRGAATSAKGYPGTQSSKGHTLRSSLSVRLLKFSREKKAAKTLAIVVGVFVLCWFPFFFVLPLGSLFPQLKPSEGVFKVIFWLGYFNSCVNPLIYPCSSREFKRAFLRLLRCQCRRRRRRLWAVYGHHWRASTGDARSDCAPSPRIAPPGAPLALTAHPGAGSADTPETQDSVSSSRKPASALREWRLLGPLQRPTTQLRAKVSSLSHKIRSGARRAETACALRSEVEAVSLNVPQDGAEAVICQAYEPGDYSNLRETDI
# T1 sequence (P43140 whole entry): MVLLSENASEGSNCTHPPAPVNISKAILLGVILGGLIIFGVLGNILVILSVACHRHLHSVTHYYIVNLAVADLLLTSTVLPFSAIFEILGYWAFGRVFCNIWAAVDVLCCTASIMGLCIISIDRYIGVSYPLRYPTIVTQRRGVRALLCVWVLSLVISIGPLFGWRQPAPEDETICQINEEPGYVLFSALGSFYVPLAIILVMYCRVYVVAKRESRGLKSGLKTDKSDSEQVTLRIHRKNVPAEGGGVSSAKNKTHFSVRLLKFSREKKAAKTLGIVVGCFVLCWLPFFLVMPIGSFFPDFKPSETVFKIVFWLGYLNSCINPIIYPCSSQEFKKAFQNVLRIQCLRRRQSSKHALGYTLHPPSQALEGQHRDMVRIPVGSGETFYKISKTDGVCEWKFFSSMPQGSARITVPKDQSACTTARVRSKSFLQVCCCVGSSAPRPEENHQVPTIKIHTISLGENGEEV
# Procedure, shortened: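 Rat cortex membranes labelled with [3H]prazosin (0.3 nM), nonspecific binding with prazosin (10 µM). Nine drug concentrations spanning 3 log units, IC50 by log-probit analysis. Ki by Cheng–Prusoff using Kd from Scatchard saturation. At least three independent experiments in duplicate.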
# [7] = target: T2, Adrenergic receptor alpha (Rattus norvegicus) (UniProt P15823+P23944+P43140+P22086+P19328+P22909); test: Alpha adrenergic activity was evaluated as concentration (iv) which increases the arterial pressure by 20 mmHg in the pithed rat; format: functional, organism-based; details: Artery
# [8] = target: T2, Adrenergic receptor alpha (Rattus norvegicus); test: Alpha adrenergic activity was evaluated as maximal pressure response caused by agonist, expressed in mmHg (the maximum obtained with phenylephrine is 150 mmHg).; format: functional
# [9] = Ratio of C20 obtained in the absence or presence of [C20 ( 0.1 mg of prazosin ) / C20 (control)]; format: functional
# Procedure, shortened: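 Pithed rats pretreated with tertatolol (100 mg/kg), then 10 min later with prazosin (100 µg/kg). Cumulative iv agonist doses given another 10 min later at 20 s intervals. Arterial pressure recorded, C20 (dose giving +20 mmHg) determined. Ratio calculated as C20(prazosin)/C20(control); 3–6 determinations.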
Compound,Ratio [1],pEC50 (Canis familiaris [2]),pEC50 (Canis familiaris [3]),Emax (Canis familiaris [4]),Emax (Canis familiaris [5]),Ki [6] [nM],C20 [7] [µg/kg],Max [8] [mmHg],Ratio [9]
COc1ccc(SC)c2c1CC1(CC2)CN=CN1 (stereo not drawn),45,6.74,6.54,98,96,600,0.003,136,75
Oc1cccc2c1CC1(CC2)CN=CN1 (stereo not drawn),12,5.00,4.41,66,22,–,4.3,119,0.9
COc1cccc2c1CCC1(CN=CN1)C2 (stereo not drawn),4.7,6.10,5.70,101,93,3400,0.85,139,5.4
CCc1ccc2c(c1)CC1(CC2)CN=CN1 (stereo not drawn),2.6,4.12,–,50,0,–,209,61,2.5
CC(C)Oc1ccc2c(c1)CCC1(CN=CN1)C2 (stereo not drawn),66,5.41,–,15,0,–,74,62,11
COc1ccc(SC)c2c1C[C@@H]1[C@@H](C2)OCCN1C,2.4,7.64,4.42,38,28,–,23,123,5.1
CC1=NC2(CCc3ccccc3C2)CN1 (stereo not drawn),5.3,3.40,–,23,0,–,166,113,1.8
COc1ccc(Cl)c2c1CCC1(CN=CN1)C2 (stereo not drawn),–,7.57,6.57,106,102,–,–,–,–
CC(C)(C)c1ccc2c(c1)CC1(CC2)CN=CN1 (stereo not drawn),1.6,4.40,–,35,0,–,465,45,1.7
COc1ccc2c(c1OC)CCC1(CN=CN1)C2 (stereo not drawn),2.4,4.28,4.30,67,21,–,142,107,2.9
CN1C=NC2(CCc3ccccc3C2)C1 (stereo not drawn),2.5,4.60,–,31,0,–,150,77,2.1
Cc1ccc(C)c2c1CCC1(CN=CN1)C2 (stereo not drawn),4.8,5.62,5.52,84,67,–,0.5,140,2.1
C1=NC2(CCc3ccccc3C2)CO1 (stereo not drawn),–,–,–,0,0,–,> 10000,38,–
COc1ccc(OC)c2c1CCC1(CN=CN1)C2 (stereo not drawn),2,6.52,6.92,106,77,2000,0.05,128,21
NC1=NC2(CCc3ccccc3C2)CO1 (stereo not drawn),19.6,5.64,4.59,76,18,–,5.2,95,3.5
Fc1cc(F)c2c(c1)CC1(CC2)CN=CN1 (stereo not drawn),5.7,5.20,–,35,0,–,31,84,2.4
Clc1cccc2c1CCC1(CN=CN1)C2 (stereo not drawn),2.8,–,–,–,–,–,7,125,1.3
CCOc1ccc(OC)c2c1CCC1(CN=CN1)C2 (stereo not drawn),4.8,6.10,7.10,98,85,–,0.06,147,21.5
FC(F)(F)c1ccc2c(c1)CC1(CC2)CN=CN1 (stereo not drawn),2.7,–,–,7,–,–,320,55,10
Clc1cccc2c1CC1(CC2)CN=CN1 (stereo not drawn),4.7,6.62,5.80,95,83,–,0.3,133,1.9
Clc1cc(Cl)c2c(c1)CCC1(CN=CN1)C2 (stereo not drawn),–,5.22,5.10,100,75,–,4.2,137,–
COc1cc2c(cc1O)CCC1(CN=CN1)C2 (stereo not drawn),2.8,4.72,5.85,97,69,–,1.2,134,9.2
NC1=NC2(CCc3ccccc3C2)CN1 (stereo not drawn),26,4.28,4.30,36,2,–,57,53,2.5
Clc1cc2c(cc1Cl)CC1(CC2)CN=CN1 (stereo not drawn),3.1,4.36,–,36,0,–,33,101,7
COc1cc2c(cc1OC)CC1(CC2)CN=CN1 (stereo not drawn),–,–,–,–,–,–,98,129,1.8
CCOc1ccc(OCC)c2c1CCC1(CN=CN1)C2 (stereo not drawn),7.7,5.57,6.07,68,55,–,0.6,157,24
COc1cc2c(c(OC)c1)CCC1(CN=CN1)C2 (stereo not drawn),2.6,5.14,6.15,44,25,–,7.9,109,2.9
Cc1ccc2c(c1)CCC1(CN=CN1)C2 (stereo not drawn),6.1,5.68,4.85,44,12,–,5.4,114,1.3

# Source: ChEMBL document CHEMBL1128460, “Design, synthesis, and structure-activity relationships of a new series of alpha-adrenergic agonists: spiro[(1,3-diazacyclopent-1-ene)-5,2'-(1',2',3',4'- tetrahydronaphthalene)]” (J Med Chem, 1995)
